Hits are enriched below; roughly 1.9% of the tested compounds scored in any of these assays.
LEDGF integ inh: blocks HIV-1 LEDGF/p75-dependent DNA integration; TR-FRET IN-LEDGF/p75 DNA integration, Eu/Cy5; inhibition, % at 3.7 µM; 370,000 tested, 0.64% active; AID 743269;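 active = inhibition above the screen-wide mean plus 3 SD, cut at about 13% in these data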;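 note: signal is the Cy5 over europium emission ratio at 671 and 618 nm; 0% = plate median of compound wells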
MBD2 inh: inhibitors of human MBD2 binding to methylated oligonucleotide; Q9UBB5; TR-FRET; inhibition, % at 4.4 µM; 370,000 tested, 0.31% active; AID 686964; in the data active = inhibition above about 13%
Rin1 Abl inh: human Rin1-Abl interaction inhibition. P00519+Q13671. TR-FRET Rin1/Abl binding, biochemical. inhibition, % at 7.35 µM. 360,000 tested, 0.4% active. AID 588664; in the data active = inhibition above about 5%, passing the limit was not always enough
TDP2 absorb: blocks human TDP2 phosphodiesterase activity. recombinant TDP2, T5PNP hydrolysis, p-nitrophenol absorbance 415 nm. inhibition, % at 12.8 µM. 370,000 tested, 0.34% active;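 active = inhibition above the mean of all tested compounds plus 3 SD, set per campaign, cut at about 25% in these data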;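 note: 0% = DMSO with enzyme and 100% = buffer with substrate but no TDP2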
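Test system: Human TDP2 enzyme | Reagent: 5 mM T5PNP | Compound dosing: 12.8 µM single point, 1% DMSO | Incubation: Enzyme reaction with compound for 2 h at 37 °C | Technique: p-Nitrophenol epi absorbance | Read-out: % inhibition relative to enzyme-containing and enzyme-free wells | Benchmarks: High control without enzyme, low control DMSO plus TDP2 | Replicates: Singlicate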
UHRF1 binding: UHRF1 methyl-DNA binding inhibition; Q96T88; UHRF1 binding to methylated oligo, TR-FRET; inhibition, % at 4.4 µM; 370,000 tested, 0.75% active; in the data active = inhibition above about 21%;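 note: UHRF1 SRA domain binding a hemimethylated CpG hairpin DNA probe; 0% = median of test compound wells and 100% = reference inhibitor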
Active calls of the source: *.

`Cc1n[nH]c(C)c1S(=O)(=O)N1CCC(C(=O)O)CC1` gave LEDGF integ inh -4, MBD2 inh 10, Rin1 Abl inh 2, TDP2 absorb 4 and UHRF1 binding 21*.
For O=C(C1CCN(S(=O)(=O)c2ccc3[nH]c(=O)oc3c2)CC1)N1CCCC1 the results were LEDGF integ inh 4, MBD2 inh 2, TDP2 absorb 6 and UHRF1 binding 8.
`Cc1ccc(-n2c(SCC(=O)Nc3ccc(OCc4ccccc4)cc3)nnc2-c2ccco2)cc1` gave LEDGF integ inh 0, MBD2 inh -2, TDP2 absorb -1 and UHRF1 binding 0.
Screening CN(C)C(=O)c1cccc(-c2cnc3c(NC=O)cc(-c4ccccc4Cl)cn23)c1 returned LEDGF integ inh -1, MBD2 inh 0, Rin1 Abl inh -2, TDP2 absorb -10 and UHRF1 binding -5.
Screening O=C(CCl)N1CCN(CC(=O)N2CCCC2)CC1 returned LEDGF integ inh 8, MBD2 inh -4, Rin1 Abl inh 2, TDP2 absorb -13 and UHRF1 binding 21*.
COCCN1CC(CNC(=O)c2cc(COc3ccc(C)c(C)c3)on2)CC1=O (configuration not stated) was read as LEDGF integ inh -1, MBD2 inh 7, Rin1 Abl inh 0, TDP2 absorb 8 and UHRF1 binding 21*.
For COCCNc1nc(NCCN2CCNC2=O)c2sccc2n1 the results were LEDGF integ inh 0, MBD2 inh -2, Rin1 Abl inh -2, TDP2 absorb -12 and UHRF1 binding 0.
For CCOc1cc(C(=O)Nc2ccc3c(c2)OCO3)ccc1OC(F)F the results were LEDGF integ inh 5, MBD2 inh 9, Rin1 Abl inh -2, TDP2 absorb 4 and UHRF1 binding 23*.
`COc1ccccc1-n1c(SCC(=O)NC(C)(C)C)nc(O)c(Cc2ccccc2)c1=O` gave LEDGF integ inh 0, MBD2 inh 6, Rin1 Abl inh -1, TDP2 absorb -9 and UHRF1 binding 22*.
For COc1cc(Br)cc(/C=N/NC(=O)Cc2ccccc2)c1O the results were LEDGF integ inh -6, MBD2 inh 3, Rin1 Abl inh 0, TDP2 absorb 1 and UHRF1 binding -3.
`CC(CNC(=O)CN1C(=O)CCSc2ccccc21)c1ccccc1` (configuration not stated) gave LEDGF integ inh -2, MBD2 inh -5, Rin1 Abl inh -3, TDP2 absorb 9 and UHRF1 binding -1.
For COC(=O)[C@@]12CCCCC=C1N(CCc1ccc(Cl)cc1)C(=O)[C@H]2CC(=O)NCCc1ccccc1OC the results were LEDGF integ inh -1, MBD2 inh 5, TDP2 absorb 4 and UHRF1 binding 0.
CCCC(=O)N1CCC[C@]2(CC[C@@H](CCC(=O)OCC)O2)C1 was read as LEDGF integ inh 4, MBD2 inh 2, TDP2 absorb 2 and UHRF1 binding 4.
For c1coc(-c2nc3ccccc3nc2-c2ccco2)c1 the results were LEDGF integ inh 48*, MBD2 inh 6, Rin1 Abl inh 0, TDP2 absorb 28* and UHRF1 binding 53*.
`Cc1[nH][nH]c(=O)c1C(c1ccc(N(C)C)c(Br)c1)c1c(C)[nH][nH]c1=O` gave LEDGF integ inh 0, MBD2 inh 2, Rin1 Abl inh 4, TDP2 absorb 12 and UHRF1 binding -7.
Screening Cc1cccc(NC2=C(C#N)C(=O)NC3(CCCC3)S2)c1 returned LEDGF integ inh -2, MBD2 inh 3, Rin1 Abl inh 0, TDP2 absorb 5 and UHRF1 binding 24*.
For CCCCc1c(-c2ccccc2OC)ncn1CCc1cccc(F)c1 the results were LEDGF integ inh 2, MBD2 inh 2, TDP2 absorb -1 and UHRF1 binding 56*.
O=C(O)C1Nc2c(C(=O)N3CCOCC3)cccc2C2C=CCC12 (configuration not stated) was read as Rin1 Abl inh 6.8*.
`COc1ccc(S(=O)(=O)Nc2cccc(S(=O)(=O)N(C)C)c2)cc1[N+](=O)[O-]` gave LEDGF integ inh 0, MBD2 inh 8, Rin1 Abl inh 0, TDP2 absorb -5 and UHRF1 binding 23*.
For Cc1[nH]c2ccccc2c1CN1CCc2ccccc2C1 the results were LEDGF integ inh 8, MBD2 inh 14*, Rin1 Abl inh 0, TDP2 absorb 17 and UHRF1 binding 21*.
`COC(=O)[C@]12C[C@H](CC(=O)NCc3ccccc3)C(=O)N(CCc3ccc(OC)c(OC)c3)C1=C[C@H](C1CCCC1)O[C@@H]2C` gave LEDGF integ inh -3, MBD2 inh 3, TDP2 absorb -1 and UHRF1 binding 0.
For Cc1cc(NS(=O)(=O)c2ccc(NC(=O)CSc3nnc(-c4ccccn4)n3-c3ccccc3)cc2)nc(C)n1 the results were LEDGF integ inh 0, MBD2 inh -3, TDP2 absorb 0 and UHRF1 binding 1.
C=C[C@H]1CN2CCC1C[C@H]2[C@H](O)c1ccnc2ccc(OC)cc12 (some centres not stated) was read as LEDGF integ inh -5, MBD2 inh 1, Rin1 Abl inh -5, TDP2 absorb 10 and UHRF1 binding -2.
For COC(=O)c1cc2c(ccc3ccccc32)oc1=O the results were LEDGF integ inh 5, MBD2 inh -4, Rin1 Abl inh -6, TDP2 absorb 1 and UHRF1 binding -19.
CCOC(=O)[C@]12CCCCC/C=C\1N(Cc1ccc(OC)cc1)C(=O)[C@H]2CC(=O)N1CCN(C(=O)C2CC2)CC1 was read as LEDGF integ inh -2, MBD2 inh -3, TDP2 absorb 3 and UHRF1 binding 0.
`C#CCOCCOCCOCCNc1nc(N2CCN(C(=O)CCCCCCCCCCNC(=O)[C@H](CO)n3cc(CCCSC)nn3)CC2)nc(N2CCN(C(=O)CCCCCCCCCCNC(=O)[C@H](CCCCN)n3cc(CCO)nn3)CC2)n1` gave LEDGF integ inh -2, MBD2 inh -6, Rin1 Abl inh 10, TDP2 absorb -4 and UHRF1 binding 25*.
`Cc1ccccc1NC(=O)C(=Cc1ccc(C(=O)O)cc1)C(=O)Nc1ccccc1C` gave LEDGF integ inh 1, MBD2 inh 3, Rin1 Abl inh -1, TDP2 absorb 23 and UHRF1 binding 26*.
CCn1c(NC(=O)c2ccccc2)nc2ccccc21 was read as LEDGF integ inh 7, MBD2 inh 4, Rin1 Abl inh -5, TDP2 absorb 3 and UHRF1 binding 0.
For O=C(O)c1ccccc1Nc1cc(Cl)c2nonc2c1[N+](=O)[O-] the results were LEDGF integ inh -2, MBD2 inh -12, Rin1 Abl inh 0, TDP2 absorb -4 and UHRF1 binding -2.
Screening O=S(=O)(c1sccc1Br)n1c(CN2CCOCC2)nc2ccccc21 returned LEDGF integ inh 0, MBD2 inh 0, TDP2 absorb 1 and UHRF1 binding -3.

Screening data (PubChem)
